Measurements taken from ChEMBL document CHEMBL4033670, “Synthesis, characterization, molecular docking and in vitro antimalarial properties of new carboxamides bearing sulphonamide” (Eur J Med Chem, 2017).

Legend:
Type in all cases: functional
[1] = Antioxidant activity assessed as inhibition of DPPH radical generation at 1 mg/ml after 20 mins under dark condition by UV-Visible spectrophotometric analysis relative to control
In short: (§1)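 Test compounds were made up in ethanol at 1.0, 2.0, 3.0, 4.0 and 5.0 mg/mL (solution concentrations before mixing). 1 mL of each was shaken with 4 mL of 0.1 mM ethanolic DPPH and kept in the dark at room temperature for 20 min. The decrease in A517 was read against an ethanol baseline. A DPPH blank had no compound. Scavenging % = [(Ac − As)/Ac] × 100.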

[2] = Antioxidant activity assessed as inhibition of DPPH radical generation at 2 mg/ml after 20 mins under dark condition by UV-Visible spectrophotometric analysis relative to control; in short: as §1
[3] = Antioxidant activity assessed as inhibition of DPPH radical generation at 5 mg/ml after 20 mins under dark condition by UV-Visible spectrophotometric analysis relative to control; in short: as §1
[4] = Antioxidant activity assessed as inhibition of DPPH radical generation at 3 mg/ml after 20 mins under dark condition by UV-Visible spectrophotometric analysis relative to control; in short: as §1
[5] = Antioxidant activity assessed as inhibition of DPPH radical generation at 4 mg/ml after 20 mins under dark condition by UV-Visible spectrophotometric analysis relative to control; in short: as §1
Plasmodium falciparum = experiment: Antimalarial activity against ring stage chloroquine-resistant Plasmodium falciparum W2 preincubated for 48 hrs measured after 48 hrs in presence of 10% human serum by YOYO-1 dye-based FACS analysis
In short: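 Sorbitol-synchronized ring-stage W2 parasites at 0.1% parasitemia grown 48 h in RPMI-1640 + 10% human serum under 3% O2/6% CO2/91% N2 with inhibitors (from 1000× DMSO stocks), no media change. Fixed 48 h in 1% formaldehyde/PBS pH 7.4 at room temperature. Stained with 1 nM YOYO-1 in 0.1% Triton X-100/PBS. Parasitemia read by flow cytometry.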

[6] = Antioxidant activity assessed as DPPH radical scavenging activity after 20 mins under dark condition by UV-Visible spectrophotometric analysis; in short: as §1
[7] = Antioxidant activity assessed as inhibition of DPPH radical generation at 0.01 mg/ml after 20 mins under dark condition by UV-Visible spectrophotometric analysis relative to control
[8] = Antioxidant activity assessed as inhibition of DPPH radical generation at 0.04 mg/ml after 20 mins under dark condition by UV-Visible spectrophotometric analysis relative to control
[9] = Antioxidant activity assessed as inhibition of DPPH radical generation at 0.02 mg/ml after 20 mins under dark condition by UV-Visible spectrophotometric analysis relative to control
[10] = Antioxidant activity assessed as inhibition of DPPH radical generation at 0.03 mg/ml after 20 mins under dark condition by UV-Visible spectrophotometric analysis relative to control
[11] = Antioxidant activity assessed as inhibition of DPPH radical generation at 0.05 mg/ml after 20 mins under dark condition by UV-Visible spectrophotometric analysis relative to control

CC(=O)c1ccc(NC(=O)C2CCCN2S(=O)(=O)c2ccc(C)cc2)cc1 (stereo unspecified)
inhibition [1]: 20.6%
inhibition [2]: 20.7%
inhibition [3]: 20.7%
inhibition [4]: 20.7%
inhibition [5]: 20.7%
MIC99 (Plasmodium falciparum): 1.45 µM
IC50 [6]: 36 mM

CC(=O)c1ccc(NC(=O)C(C(C)C)N(C(=O)c2ccccc2)S(=O)(=O)c2ccc(C)cc2)cc1 (stereo unspecified)
inhibition [1]: 15.6%
inhibition [2]: 22.7%
inhibition [3]: 42.7%
inhibition [4]: 29.7%
inhibition [5]: 36.6%
MIC99 (Plasmodium falciparum): 2.82 µM
IC50 [6]: 12 mM

CC(=O)c1ccc(NC(=O)CN(C(=O)c2ccccc2)S(=O)(=O)c2ccc(C)cc2)cc1
inhibition [1]: 17.9%
inhibition [2]: 18.1%
inhibition [3]: 18.7%
inhibition [4]: 18.2%
inhibition [5]: 18.4%
MIC99 (Plasmodium falciparum): 0.72 µM
IC50 [6]: 102 mM

CCN(CC)CCCC(C)Nc1ccnc2cc(Cl)ccc12 (stereo unspecified) [CHLOROQUINE]
MIC99 (Plasmodium falciparum): 0.06 µM

CC(=O)c1ccc(NC(=O)C(C(C)C)N(C(=O)c2ccccc2)S(=O)(=O)c2ccc([N+](=O)[O-])cc2)cc1 (stereo unspecified)
inhibition [1]: 29.8%
inhibition [2]: 29.8%
inhibition [3]: 27.4%
inhibition [4]: 29.8%
inhibition [5]: 27.2%
MIC99 (Plasmodium falciparum): 1.57 µM
IC50 [6]: 6.8 mM

CC(=O)c1ccc(NC(=O)C2CC(O)CN2S(=O)(=O)c2ccccc2)cc1 (stereo unspecified)
inhibition [1]: 40.2%
inhibition [2]: 57%
inhibition [3]: 58.7%
inhibition [4]: 49.8%
inhibition [5]: 54.5%
MIC99 (Plasmodium falciparum): 0.16 µM
IC50 [6]: 3.8 mM

CC(=O)c1ccc(NC(=O)C2CC(O)CN2S(=O)(=O)c2ccc([N+](=O)[O-])cc2)cc1 (stereo unspecified)
inhibition [1]: 43.2%
inhibition [3]: 70.7%
inhibition [4]: 58.7%
inhibition [5]: 60.1%
MIC99 (Plasmodium falciparum): 0.32 µM
IC50 [6]: 7.1 mM

CCC(C)C(C(=O)Nc1ccc(C(C)=O)cc1)N(C(=O)c1ccccc1)S(=O)(=O)c1ccccc1 (stereo unspecified)
inhibition [1]: 9.71%
inhibition [2]: 11.3%
inhibition [3]: 16.8%
inhibition [4]: 14.2%
inhibition [5]: 15.5%
MIC99 (Plasmodium falciparum): 1.25 µM
IC50 [6]: 8.6 mM

CC(=O)c1ccc(NC(=O)C(Cc2c[nH]c3ccccc23)N(C(=O)c2ccccc2)S(=O)(=O)c2ccc([N+](=O)[O-])cc2)cc1 (stereo unspecified)
inhibition [1]: 22.1%
inhibition [2]: 22.9%
inhibition [3]: 24.3%
inhibition [4]: 23.5%
inhibition [5]: 24%
IC50 [6]: 0.73 mM

CC(=O)c1ccc(NC(=O)C(Cc2c[nH]c3ccccc23)N(C(=O)c2ccccc2)S(=O)(=O)c2ccccc2)cc1 (stereo unspecified)
inhibition [1]: 31.7%
inhibition [2]: 39.4%
inhibition [3]: 61.2%
inhibition [4]: 47%
inhibition [5]: 54.1%
IC50 [6]: 51 mM

CC(=O)c1ccc(NC(=O)C(C(C)C)N(C(=O)c2ccccc2)S(=O)(=O)c2ccccc2)cc1 (stereo unspecified)
inhibition [1]: 32.1%
inhibition [2]: 41.3%
inhibition [3]: 54.2%
inhibition [4]: 47.5%
inhibition [5]: 52.2%
MIC99 (Plasmodium falciparum): 1.7 µM
IC50 [6]: 13 mM

CC(=O)c1ccc(NC(=O)CN(C(=O)c2ccccc2)S(=O)(=O)c2ccccc2)cc1
inhibition [1]: 40.5%
inhibition [2]: 40.5%
inhibition [3]: 45.4%
inhibition [4]: 40.7%
inhibition [5]: 40.9%
MIC99 (Plasmodium falciparum): 0.97 µM
IC50 [6]: 32 mM

CC(=O)c1ccc(NC(=O)C2CCCN2S(=O)(=O)c2ccc([N+](=O)[O-])cc2)cc1 (stereo unspecified)
inhibition [1]: 22.7%
inhibition [2]: 23.5%
inhibition [3]: 25.6%
inhibition [4]: 24.3%
inhibition [5]: 25.3%
MIC99 (Plasmodium falciparum): 6.74 µM
IC50 [6]: 19 mM

O=C1O[C@H]([C@@H](O)CO)C(O)=C1O [ASCORBIC ACID]
inhibition [7]: 15%
inhibition [8]: 30%
inhibition [9]: 20%
inhibition [10]: 25%
inhibition [11]: 40%
IC50 [6]: 0.34 mM

C=C[C@H]1CN2CC[C@H]1C[C@H]2[C@H](O)c1ccnc2ccc(OC)cc12 [QUININE]
MIC99 (Plasmodium falciparum): 0.83 µM

CC(=O)c1ccc(NC(=O)C2CCCN2S(=O)(=O)c2ccccc2)cc1 (stereo unspecified)
inhibition [1]: 22.8%
inhibition [2]: 25.8%
inhibition [3]: 35.7%
inhibition [4]: 29.1%
inhibition [5]: 33.4%
MIC99 (Plasmodium falciparum): 0.11 µM
IC50 [6]: 69 mM

CC(=O)c1ccc(NC(=O)C(Cc2ccccc2)N(C(=O)c2ccccc2)S(=O)(=O)c2ccccc2)cc1 (stereo unspecified)
inhibition [1]: 2.18%
inhibition [2]: 4.37%
inhibition [3]: 11%
inhibition [4]: 7.21%
inhibition [5]: 9.28%
MIC99 (Plasmodium falciparum): 0.9 µM
IC50 [6]: 11 mM

CC(=O)c1ccc(NC(=O)C(Cc2ccccc2)N(C(=O)c2ccccc2)S(=O)(=O)c2ccc([N+](=O)[O-])cc2)cc1 (stereo unspecified)
inhibition [1]: 19.3%
inhibition [2]: 26.8%
inhibition [3]: 49.2%
inhibition [4]: 34.5%
inhibition [5]: 40%
MIC99 (Plasmodium falciparum): 0.08 µM
IC50 [6]: 39 mM

CCC(C)C(C(=O)Nc1ccc(C(C)=O)cc1)N(C(=O)c1ccccc1)S(=O)(=O)c1ccc(C)cc1 (stereo unspecified)
inhibition [1]: 18.6%
inhibition [2]: 25.7%
inhibition [3]: 47.3%
inhibition [4]: 33.4%
inhibition [5]: 41%
MIC99 (Plasmodium falciparum): 5.11 µM
IC50 [6]: 10 mM

CC(=O)c1ccc(NC(=O)C(CC(C)C)N(C(=O)c2ccccc2)S(=O)(=O)c2ccc(C)cc2)cc1 (stereo unspecified)
inhibition [1]: 54%
inhibition [2]: 58.1%
inhibition [3]: 71.3%
inhibition [4]: 63.1%
inhibition [5]: 67.2%
MIC99 (Plasmodium falciparum): 0.17 µM
IC50 [6]: 11 mM

CC(=O)c1ccc(NC(=O)C(Cc2c[nH]c3ccccc23)N(C(=O)c2ccccc2)S(=O)(=O)c2ccc(C)cc2)cc1 (stereo unspecified)
inhibition [1]: 39.5%
inhibition [2]: 58%
inhibition [3]: 39.5%
inhibition [4]: 39.5%
inhibition [5]: 39.5%
IC50 [6]: 0.045 mM

CCC(C)C(C(=O)Nc1ccc(C(C)=O)cc1)N(C(=O)c1ccccc1)S(=O)(=O)c1ccc([N+](=O)[O-])cc1 (stereo unspecified)
inhibition [1]: 28.6%
inhibition [2]: 31.7%
inhibition [3]: 53.2%
inhibition [4]: 42.1%
inhibition [5]: 48.4%
MIC99 (Plasmodium falciparum): 0.2 µM
IC50 [6]: 50 mM

CC(=O)c1ccc(NC(=O)C(CC(C)C)N(C(=O)c2ccccc2)S(=O)(=O)c2ccc([N+](=O)[O-])cc2)cc1 (stereo unspecified)
inhibition [1]: 45%
inhibition [3]: 81.3%
inhibition [4]: 62.3%
inhibition [5]: 71%
MIC99 (Plasmodium falciparum): 0.06 µM
IC50 [6]: 8.4 mM

CC(=O)c1ccc(NC(=O)CN(C(=O)c2ccccc2)S(=O)(=O)c2ccc([N+](=O)[O-])cc2)cc1
inhibition [1]: 20.6%
inhibition [2]: 20.6%
inhibition [3]: 20.7%
inhibition [4]: 20.6%
inhibition [5]: 20.7%
MIC99 (Plasmodium falciparum): 0.18 µM
IC50 [6]: 58 mM

CC(=O)c1ccc(NC(=O)C(CC(C)C)N(C(=O)c2ccccc2)S(=O)(=O)c2ccccc2)cc1 (stereo unspecified)
inhibition [1]: 27.7%
inhibition [2]: 54.2%
inhibition [3]: 52.2%
inhibition [4]: 40.7%
inhibition [5]: 46.9%
MIC99 (Plasmodium falciparum): 0.26 µM
IC50 [6]: 3.2 mM

CC(=O)c1ccc(NC(=O)C2CC(O)CN2S(=O)(=O)c2ccc(C)cc2)cc1 (stereo unspecified)
inhibition [1]: 12.4%
inhibition [2]: 12.5%
inhibition [3]: 13%
inhibition [4]: 12.7%
inhibition [5]: 12.9%
MIC99 (Plasmodium falciparum): 2.27 µM
IC50 [6]: 25 mM

CC(=O)c1ccc(NC(=O)C(Cc2ccccc2)N(C(=O)c2ccccc2)S(=O)(=O)c2ccc(C)cc2)cc1 (stereo unspecified)
inhibition [1]: 25.4%
inhibition [2]: 32.7%
inhibition [3]: 53.6%
inhibition [4]: 39.6%
inhibition [5]: 48.5%
MIC99 (Plasmodium falciparum): 0.78 µM
IC50 [6]: 7.6 mM
